Legend:
[1] = molecular target: T1, Poly [ADP-ribose] polymerase 1 (Homo sapiens, UniProt P09874)
[2] = molecular target: T1, Poly [ADP-ribose] polymerase 1; assay: In vitro inhibition against human full length PARP protein; IA means inactive
Method in brief: (§1)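 Baculovirus-expressed, purified human full-length PARP (20 nM) with DNase I-activated calf thymus DNA (10 μg/mL) and NAD+ (500 μM, with [32P]NAD+). Run in 50 mM Tris pH 8.0, 10 mM MgCl2, 1 mM TCEP, 2% DMSO, 25 °C, 5 min (linear to 8 min). Stopped with ice-cold TCA and filtered. Acid-insoluble [32P]ADP-ribose read by phosphorimager. Ki from competitive-inhibition fit; tight-binding equation where needed.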

[3] = molecular target: T1, Poly [ADP-ribose] polymerase 1; assay: In vitro inhibition against human full length PARP protein
Method in brief: as §1

A2780 [4] = assay: Potentiation of growth inhibition of A2780 by compound alone in experiment 1; assay type: functional, cell-based; settings: Homo sapiens
Method in brief: (§2)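 A2780 cells were grown in HEPES-RPMI 1640 + 10% FCS and seeded at 2.0–2.5 × 10^3 per well. After overnight attachment (16–24 h) they were exposed for 72 h to graded temozolomide or topotecan ± 10 μM PARP inhibitor (1% DMSO). Sulforhodamine B read at 570 nm, 5 replicate wells, % of matched control. IC50 by nonlinear regression; potentiation is IC50 alone over IC50 with inhibitor.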

A2780 [5] = assay: Potentiation of growth inhibition of A2780 cells by compound alone in experiment 2; assay type: functional, cell-based; settings: Homo sapiens
Method in brief: as §2

A2780 [6] = assay: Potentiation of growth inhibition of A2780 cells along with 10 uM NU1085 in experiment 1; assay type: functional, cell-based; settings: Homo sapiens
Method in brief: as §2

A2780 [7] = assay: Potentiation of growth inhibition of A2780 cells along with 10 uM NU1085 in experiment 2; assay type: functional, cell-based; settings: Homo sapiens
Method in brief: as §2

A2780 [8] = assay: Potentiation factor at 50% growth inhibition (IC50 of compound to that of compound along with PARP inhibitor) in experiment 1; assay type: functional, Homo sapiens
Method in brief: as §2

A2780 [9] = assay: Potentiation factor at 50% growth inhibition (IC50 of compound to that of compound along with PARP inhibitor) in experiment 2; assay type: functional, Homo sapiens
Method in brief: as §2

A2780 [10] = assay: Potentiation of growth inhibition of A2780 cells by compound alone in experiment 1; assay type: functional, cell-based; settings: Homo sapiens
Method in brief: as §2

T1 sequence (P09874 whole entry): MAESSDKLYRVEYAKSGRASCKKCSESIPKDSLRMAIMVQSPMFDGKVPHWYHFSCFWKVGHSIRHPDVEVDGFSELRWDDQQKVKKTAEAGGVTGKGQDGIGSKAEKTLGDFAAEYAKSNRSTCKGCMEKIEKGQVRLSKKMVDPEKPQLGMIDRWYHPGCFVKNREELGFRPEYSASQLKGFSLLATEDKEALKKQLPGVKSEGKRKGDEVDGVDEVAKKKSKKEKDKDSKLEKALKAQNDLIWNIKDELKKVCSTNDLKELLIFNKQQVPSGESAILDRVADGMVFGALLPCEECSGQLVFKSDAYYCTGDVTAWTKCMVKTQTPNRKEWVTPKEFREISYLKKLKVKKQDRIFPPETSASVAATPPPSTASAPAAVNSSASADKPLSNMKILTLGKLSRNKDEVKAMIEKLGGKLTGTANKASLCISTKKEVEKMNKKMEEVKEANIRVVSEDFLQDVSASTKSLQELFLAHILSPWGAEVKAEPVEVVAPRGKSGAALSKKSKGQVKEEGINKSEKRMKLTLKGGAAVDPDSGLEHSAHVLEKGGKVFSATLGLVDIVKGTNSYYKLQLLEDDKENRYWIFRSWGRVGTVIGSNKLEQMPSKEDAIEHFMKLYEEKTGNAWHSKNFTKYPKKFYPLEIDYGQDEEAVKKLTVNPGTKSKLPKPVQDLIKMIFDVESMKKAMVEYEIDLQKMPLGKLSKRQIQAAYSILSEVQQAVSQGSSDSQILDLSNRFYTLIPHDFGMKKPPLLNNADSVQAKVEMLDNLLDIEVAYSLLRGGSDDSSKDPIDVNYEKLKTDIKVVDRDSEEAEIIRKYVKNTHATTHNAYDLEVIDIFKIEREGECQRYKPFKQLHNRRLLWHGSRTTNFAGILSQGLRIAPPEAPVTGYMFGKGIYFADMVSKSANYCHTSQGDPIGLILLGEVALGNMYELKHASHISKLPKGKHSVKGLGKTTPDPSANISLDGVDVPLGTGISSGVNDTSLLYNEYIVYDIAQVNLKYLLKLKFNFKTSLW

| Structure (SMILES) | Ki [1] [nM] | also measured |
| --- | --- | --- |
| Cc1nc2c(C(N)=O)cccc2[nH]1 | 99 | – |
| CNC(=O)c1cccc2[nH]c(-c3ccc(O)cc3)nc12 | – | Ki [2]: Not Active |
| NC(=O)c1cccc2nc(-c3ccc(O)cc3)[nH]c12 | 6 | – |
| COc1ccc(-c2nc3c(C(N)=O)cccc3n2C)cc1 | 32 | – |
| COc1ccc(-c2nc3c(C(N)=O)cccc3[nH]2)cc1 | 6.8 | – |
| NC(=O)c1cccc2nc(-c3ccc(Cl)cc3)[nH]c12 | 3 | – |
| CNC(=O)c1cccc2[nH]c(-c3ccc(OC)cc3)nc12 | – | Ki [2]: Not Active |
| NC(=O)c1cccc2[nH]c(-c3cccc(Cl)c3)nc12 | 8.4 | – |
| NC(=O)c1cccc2[nH]c(C(F)(F)F)nc12 | 350 | – |
| NC(=O)c1cccc2[nH]c(-c3ccc(CO)cc3)nc12 | 1.6 | – |
| NC(=O)c1cccc2[nH]c(-c3ccccc3CO)nc12 | 10.6 | – |
| COc1ccc(-c2nc3c(C(N)=O)cccc3[nH]2)cc1OC | 5.4 | – |
| NC(=O)c1cccc2[nH]c(-c3ccccc3F)nc12 | 9 | – |
| NC(=O)c1cccc2[nH]cnc12 | 95 | – |
| CCOC(=O)c1ccc(-c2nc3c(C(N)=O)cccc3[nH]2)cc1 | 8.1 | – |
| COc1cc(-c2nc3c(C(N)=O)cccc3[nH]2)ccc1O | 13 | – |
| C=CCOc1cc(-c2nc3c(C(N)=O)cccc3[nH]2)ccc1OC | 9.4 | – |
| NC(=O)c1cccc2nc(-c3ccc(N)cc3)[nH]c12 | 11 | – |
| CN(C)c1ccc(-c2nc3c(C(N)=O)cccc3[nH]2)cc1 | 5.8 | – |
| NC(=O)c1cccc2[nH]c(-c3ccc(C(F)(F)F)cc3)nc12 | 1.2 | – |
| NC(=O)c1cccc2[nH]c(-c3cccc(C(F)(F)F)c3)nc12 | 8 | – |
| NC(=O)c1cccc2[nH]c(-c3cccc(O)c3)nc12 | 6.3 | – |
| NC(=O)c1cccc2[nH]c(-c3ccc4c(c3)OCO4)nc12 | 5.9 | – |
| COc1ccc(-c2nc3c(C(N)=O)cccc3[nH]2)cc1O | 2 | – |
| COc1ccc(-c2nc3c(C(N)=O)cccc3n2C(=O)OCc2ccccc2)cc1 | 530 | – |
| NC(=O)c1cccc2[nH]c(-c3ccc([N+](=O)[O-])cc3)nc12 | – | Ki [3]: 8 nM |
| Cn1nnc2c(C(N)=O)ncn2c1=O [TEMOZOLOMIDE] | – | IC50 (A2780 [4]): 525 µM; IC50 (A2780 [5]): 368 µM; IC50 (A2780 [6]): 188 µM; IC50 (A2780 [7]): 183 µM; PF50 (A2780 [8]): 2.8; PF50 (A2780 [9]): 2 |
| CC[C@@]1(O)C(=O)OCc2c1cc1n(c2=O)Cc2cc3c(CN(C)C)c(O)ccc3nc2-1 [TOPOTECAN] | – | IC50 (A2780 [10]): 22.6 µM; IC50 (A2780 [5]): 22 µM; IC50 (A2780 [6]): 7.8 µM; IC50 (A2780 [7]): 8.7 µM; PF50 (A2780 [8]): 2.9; PF50 (A2780 [9]): 2.5 |

The next lines start with results.

| Ki [1] [nM] | Structure (SMILES) | also measured |
| --- | --- | --- |
| 136 | COc1cc(-c2nc3c(C(N)=O)cccc3[nH]2)cc(OC)c1OC | – |
| 190 | NC(=O)c1cccc2[nH]c(-c3ccccc3C(F)(F)F)nc12 | – |
| 290 | NC(=O)c1cccc2[nH]c(-c3ccc(C(=O)O)cc3)nc12 | – |
| 9.4 | NC(=O)c1cccc2[nH]c(-c3ccccc3Cl)nc12 | – |
| 4 | N#Cc1ccc(-c2nc3c(C(N)=O)cccc3[nH]2)cc1 | – |
| 10000 | O=C(O)c1cccc2[nH]c(-c3ccc(O)cc3)nc12 | – |
| 6.8 | NC(=O)c1cccc2[nH]c(-c3cccc(CO)c3)nc12 | – |
| 85 | CC(C)[Si](OCc1ccc(-c2nc3c(C(N)=O)cccc3[nH]2)cc1)(C(C)C)C(C)C | – |
| 126 | COc1ccccc1-c1nc2c(C(N)=O)cccc2[nH]1 | – |

— ChEMBL document CHEMBL1132951, “Resistance-modifying agents. 9. Synthesis and biological properties of benzimidazole inhibitors of the DNA repair enzyme poly(ADP-ribose) polymerase” (J Med Chem, 2000)
